Laboratory results as given in ChEMBL document CHEMBL1126841, “Synthesis and structure-activity relationships of 1-acyl-4-((2-methyl-3-pyridyl)cyanomethyl)piperazines as PAF antagonists” (J Med Chem, 1993).

Key:
Assay type in all cases: functional
[1] = test system: Mus musculus; experiment: Tested for dose required to inhibit endotoxin-induced mortality by 50 % when administered intravenously in endotoxin-induced mortality (EIM) mice; conditions: iv, read-out: ID50 (the source's name)
How it was run: (§1)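 Groups of 10 male Swiss mice (22-26 g) were dosed iv (saline vehicle) 5 min or po (1% Tween 80 vehicle) 30 min before tail-vein injection of E. coli 0111:B4 endotoxin, 20 mg/kg. Mortality was scored at 7 days versus vehicle controls. ID50 was obtained by linear regression of a single curve of at least four points.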

[2] = test system: Mus musculus; experiment: Tested for dose required to inhibit antigen-induced mortality by 50 % when administered perorally in active anaphylactic shock (AAS) mice; conditions: po, read-out: ID50 (the source's name)
How it was run: (§2)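 Male Swiss mice (30 g, groups of 10) were sensitized by ip injection of 1 mL saline containing 1 mg bovine serum albumin, then challenged with BSA. Compound was given iv 5 min or po 30 min before challenge. Survival was recorded 60 min after BSA. ID50 (dose inhibiting mortality by 50%) was obtained by linear regression of a single curve of at least four points.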

[3] = test system: Mus musculus; experiment: Tested for dose required to inhibit endotoxin-induced mortality by 50 % when administered perorally in endotoxin-induced mortality (EIM) mice; conditions: po, read-out: ID50 (the source's name); how it was run: as §1
[4] = test system: Rattus norvegicus; experiment: Tested for dose required to inhibit endotoxin-induced mortality by 50 % when administered perorally in endotoxin-induced mortality (EIM) rats; conditions: po, read-out: ID50 (the source's name)
How it was run: as §1, with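 “Sprague-Dawley rats (150-175” for “Swiss mice (22-26”, “0127:B8” for “0111:B4”, “5” for “20”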

[5] = test system: Rattus norvegicus; experiment: Tested for dose required to inhibit endotoxin-induced mortality by 50 % when administered intravenously in endotoxin-induced mortality (EIM) rats; conditions: iv, read-out: ID50 (the source's name)
How it was run: as §1, with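 “Sprague-Dawley rats (150-175” for “Swiss mice (22-26”, “0127:B8” for “0111:B4”, “5” for “20”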

[6] = test system: Mus musculus; experiment: Tested for dose required to inhibit antigen-induced mortality by 50 % when administered intravenously in active anaphylactic shock (AAS) mice; conditions: iv, read-out: ID50 (the source's name); how it was run: as §2
[7] = test system: Mus musculus; experiment: Tested for dose required to inhibit antigen-induced mortality by 50 % when administered intravenously in active anaphylactic shock (AAS) mice.; conditions: iv, read-out: ID50 (the source's name); how it was run: as §2
[8] = molecular target: Platelet-activating factor receptor (Mus musculus) (UniProt Q62035); experiment: Dose required to inhibit PAF-induced mortality by 50% in mice; conditions: Mus sp.
How it was run: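 Male Swiss mice (22-26 g), groups of 10; test compound given po (20 mL/kg), controls 1% Tween 80. 60 min later, C18-PAF 100 µg/kg plus propanolol 1 mg/kg injected into a lateral tail vein. Mortality scored 2 h after PAF; % inhibition vs controls. ID50 from linear regression of one curve, ≥4 points. Initial dose 3 mg/kg; further doses only if >50% inhibition.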

[9] = test system: Mus musculus; experiment: Tested for dose required to inhibit antigen-induced mortality by 50 % when administered perorally in active anaphylactic shock (AAS) mice.; conditions: po, read-out: ID50 (the source's name); how it was run: as §2
[10] = molecular target: Platelet-activating factor receptor (Rattus norvegicus) (UniProt P46002); experiment: Intravenous dose required to reduce the arterial blood pressure caused by PAF by 50% in rats
How it was run: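 Male Sprague-Dawley rats (180-220 g) under pentobarbital anesthesia (50 mg/kg ip); carotid blood pressure recorded. Compound in saline given iv (femoral vein) 3 min before PAF 0.5 µg/kg iv; controls got vehicle. % inhibition of hypotension vs controls. ID50 from linear regression of one curve, ≥4 doses, each the mean of ≥2 independent experiments.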

[11] = test system: Rattus norvegicus; experiment: Tested for dose required to inhibit endotoxin-induced mortality by 50 % when administered intravenously in endotoxin-induced mortality (EIM) in rats; conditions: iv, read-out: ID50 (the source's name)
How it was run: as §1, with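 “Sprague-Dawley rats (150-175” for “Swiss mice (22-26”, “0127:B8” for “0111:B4”, “5” for “20”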

[12] = test system: Rattus norvegicus; experiment: Tested for dose required to inhibit endotoxin-induced mortality by 50 % when administered perorally in endotoxin-induced mortality (EIM) in rats; conditions: po, read-out: ID50 (the source's name)
How it was run: as §1, with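 “Sprague-Dawley rats (150-175” for “Swiss mice (22-26”, “0127:B8” for “0111:B4”, “5” for “20”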

[13] = species on record: Oryctolagus cuniculus; experiment: In vitro inhibition of PAF-induced platelet aggregation in male rabbits
How it was run: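 Platelet-rich plasma from blood spun 250 g, 10 min, 4 °C, diluted with platelet-poor plasma (3000 g, 10 min) to 3.5 × 10^5 platelets/mm3. Aggregation induced with C18-PAF 1.5 × 10^-8 M and read on a dual-channel aggregometer. IC50 as 50% inhibition of maximal aggregation, by linear regression of one curve, ≥4 points, each the mean of 1-3 independent experiments.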

Sequence of Platelet-activating factor receptor (Mus musculus) (Q62035 whole entry): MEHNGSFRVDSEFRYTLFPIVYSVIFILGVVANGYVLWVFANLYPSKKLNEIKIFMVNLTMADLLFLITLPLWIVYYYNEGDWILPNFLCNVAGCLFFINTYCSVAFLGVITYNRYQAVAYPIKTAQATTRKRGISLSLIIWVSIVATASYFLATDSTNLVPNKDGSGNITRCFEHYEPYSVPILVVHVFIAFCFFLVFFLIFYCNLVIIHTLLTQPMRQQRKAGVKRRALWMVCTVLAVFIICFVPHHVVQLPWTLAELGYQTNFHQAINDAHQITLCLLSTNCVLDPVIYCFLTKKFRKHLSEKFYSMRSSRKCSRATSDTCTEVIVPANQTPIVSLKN
Sequence of Platelet-activating factor receptor (Rattus norvegicus) (P46002 whole entry): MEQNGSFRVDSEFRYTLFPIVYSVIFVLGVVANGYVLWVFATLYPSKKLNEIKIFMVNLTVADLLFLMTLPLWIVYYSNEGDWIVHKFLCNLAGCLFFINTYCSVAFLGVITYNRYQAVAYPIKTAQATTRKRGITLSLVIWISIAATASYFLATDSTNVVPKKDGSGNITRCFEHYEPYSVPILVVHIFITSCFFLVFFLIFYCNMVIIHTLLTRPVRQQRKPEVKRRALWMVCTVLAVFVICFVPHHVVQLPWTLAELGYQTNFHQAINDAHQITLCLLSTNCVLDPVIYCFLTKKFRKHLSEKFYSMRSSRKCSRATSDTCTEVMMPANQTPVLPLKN

**Q.** For `Cc1nnc2n1-c1sc(CCC(=O)N3CCOCC3)cc1C(c1ccccc1Cl)=NC2` [APAFANT], which ED50 [1] is on record?
**A.** 1.7 mg/kg

**Q.** And the ED50 [2]?
**A.** 0.8 mg/kg

**Q.** And the ED50 [3]?
**A.** 13.2 mg/kg

**Q.** And the ED50 [4]?
**A.** 1.4 mg/kg

**Q.** And the ED50 [5]?
**A.** 0.47 mg/kg

**Q.** And the ED50 [6]?
**A.** 1.7 mg/kg

**Q.** How did the ED50 [1] turn out when `Cc1ncccc1C(C#N)N1CCN(C(=O)CNC(c2ccccc2)c2ccccc2)CC1` (stereo not given) was run?
**A.** 1.4 mg/kg

**Q.** And the ED50 [7]?
**A.** 0.51 mg/kg

**Q.** And the ID50 [8]?
**A.** 0.3 mg/kg

**Q.** What about the ED50 [9] of the same compound?
**A.** 2.7 mg/kg

**Q.** What about the ID50 [10] of the same compound?
**A.** 0.021 mg/kg

**Q.** What about the ED50 [3] of the same compound?
**A.** 9 mg/kg

**Q.** What about the ED50 [11] of the same compound?
**A.** 0.28 mg/kg

**Q.** And the ED50 [12]?
**A.** 1.4 mg/kg

**Q.** For `Cc1ncccc1C(C#N)N1CCN(C(=O)CC(c2ccccc2)N2C(=O)CCC2=O)CC1` (stereo not given), which IC50 [13] is on record?
**A.** 69 nM

**Q.** What about the ID50 [8] of the same compound?
**A.** 0.71 mg/kg

**Q.** And the ID50 [10]?
**A.** 0.042 mg/kg

**Q.** How did the ED50 [1] turn out when `COC(=O)NC(CC(=O)N1CCN(C(C#N)c2cccnc2C)CC1)c1ccccc1` (stereo not given) was run?
**A.** 1.7 mg/kg

**Q.** What about the ED50 [2] of the same compound?
**A.** 2.7 mg/kg

**Q.** And the ID50 [8]?
**A.** 0.044 mg/kg

**Q.** What about the ID50 [10] of the same compound?
**A.** 0.015 mg/kg

**Q.** And the ED50 [3]?
**A.** 7.5 mg/kg

**Q.** What about the ED50 [4] of the same compound?
**A.** 1 mg/kg

**Q.** And the ED50 [5]?
**A.** 0.11 mg/kg

**Q.** And the ED50 [6]?
**A.** 0.19 mg/kg
